ChEMBL document CHEMBL3861973, “Caldoramide, a Modified Pentapeptide from the Marine Cyanobacterium Caldora penicillata” (J Nat Prod, 2016)

How the values were obtained:
[1] = Cytotoxicity against human HCT116 cells assessed as reduction in cell viability measured after 48 hrs by ATPlite 1step luminescence assay; type: functional, cell-based; conditions: HCT-116, 48 h
[2] = Cytotoxicity against oncogenic KRAS knockout human HCT116 cells expressing wild type KRAS assessed as reduction in cell viability measured after 48 hrs by ATPlite 1step luminescence assay; type: functional, cell-based; conditions: HCT-116, 48 h
[3] = tested on: HCT-116; test: Selectivity ratio of IC50 for human HIF1alpha and HIF2alpha deficit HCT116 cells to IC50 for human HCT116 cells; type: functional
[4] = Cytotoxicity against human HIF1alpha and HIF2alpha deficit HCT116 cells assessed as reduction of cell viability measured after 48 hrs by ATPlite 1step luminescence assay relative to parental HCT116 cells; type: functional; conditions: HCT-116, 48 h
[5] = Cytotoxicity against human HIF1alpha and HIF2alpha deficit HCT116 cells assessed as reduction in cell viability measured after 48 hrs by ATPlite 1step luminescence assay; type: functional, cell-based; conditions: HCT-116, 48 h
[6] = Cytotoxicity against oncogenic KRAS knockout human HCT116 cells expressing wild type KRAS assessed as reduction in cell viability measured after 48 hrs by ATPlite 1step luminescence assay relative to parental HCT116 cells; type: functional; conditions: HCT-116, 48 h
[7] = tested on: HCT-116; test: Selectivity ratio of IC50 for oncogenic KRAS knockout human HCT116 cells to IC50 for human HCT116 cells; type: functional
[8] = Cytotoxicity against human HIF1alpha and HIF2alpha deficit HCT116 cells assessed as reduction in cell viability measured after 48 hrs by MTT assay relative to parental HCT116 cells; type: functional; conditions: HCT-116, 48 h
How it was run: (§1)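 Same isogenic HCT116 MTT set-up: cells in DMEM + 10% FBS at 37 °C, 5% CO2, 10,000 cells/well, dosed at graded concentrations after 24 h, MTT read 48 h post-treatment. Maximum efficacy in each knockout line expressed as percent of that in parental HCT116.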

[9] = Cytotoxicity against human HCT116 cells assessed as reduction in cell viability measured after 48 hrs by MTT assay; type: functional, cell-based; conditions: HCT-116, 48 h
How it was run: (§2)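 Parental HCT116, HIF-1α/HIF-2α double-knockout and oncogenic-KRAS-knockout (wild-type KRAS) isogenic lines grown in DMEM + 10% FBS, 37 °C, 5% CO2. Seeded at 10,000 cells/well; compound added at various concentrations 24 h later.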

[10] = Cytotoxicity against oncogenic KRAS knockout human HCT116 cells assessed as reduction in cell viability measured after 48 hrs by MTT assay; type: functional, cell-based; conditions: HCT-116, 48 h; how it was run: as §2
[11] = Cytotoxicity against human HIF1alpha and HIF2alpha deficit HCT116 cells assessed as reduction in cell viability measured after 48 hrs by MTT assay; type: functional, cell-based; conditions: HCT-116, 48 h; how it was run: as §2
[12] = Cytotoxicity against oncogenic KRAS knockout human HCT116 cells expressing wild type KRAS assessed as reduction in cell viability measured after 48 hrs by MTT assay relative to parental HCT116 cells; type: functional; conditions: HCT-116, 48 h; how it was run: as §1

| Structure (SMILES) | IC50 [1] | IC50 [2] | Ratio IC50 [3] | Emax [4] | IC50 [5] | Emax [6] | Ratio IC50 [7] | Emax [8] | IC50 [9] | IC50 [10] | IC50 [11] | Emax [12] |
| --- | --- | --- | --- | --- | --- | --- | --- | --- | --- | --- | --- | --- |
| CC[C@H](C)[C@@H]([C@@H](CC(=O)N1CCC[C@H]1[C@H](OC)[C@@H](C)C(=O)N[C@@H](Cc1ccccc1)c1nccs1)OC)N(C)C(=O)[C@@H](NC(=O)[C@H](C(C)C)N(C)C)C(C)C [DOLASTATIN-10] | 0.48 nM | 24 nM | >50 | 74% | 65 nM | 83% | >50 |  |  |  |  |  |
| CCCCCCCC(=O)SCC/C=C/[C@@H]1CC(=O)NCc2nc(cs2)C2=N[C@@](C)(CS2)C(=O)N[C@@H](C(C)C)C(=O)O1 [LARGAZOLE] | 6.41 nM | 3.7 nM |  | 70% | 18 nM | 67% |  |  |  |  |  |  |
| CC[C@H](C)[C@@H](C(=O)N1C(=O)C=C(OC)[C@@H]1Cc1ccccc1)N(C)C(=O)[C@H](C(C)C)N(C)C(=O)[C@@H](NC(=O)[C@H](C(C)C)N(C)C)C(C)C |  |  |  |  |  |  |  | 67% | 3.9 µM | 8.6 µM | 5.2 µM | 100% |
